From ChEMBL document CHEMBL3286172, “Exploring the role of 2-chloro-6-fluoro substitution in 2-alkylthio-6-benzyl-5-alkylpyrimidin-4(3H)-ones: effects in HIV-1-infected cells and in HIV-1 reverse transcriptase enzymes” (J Med Chem, 2014)

What was measured:
[1] = system: Human immunodeficiency virus 1; assay: Antiviral activity against HIV-1 harboring NNTRI-resistant reverse transcriptase Y188L mutant infected in human MT4 cells assessed as inhibition of virus-induced cytopathic effect by MTT method; type: functional, organism-based; details: Human immunodeficiency virus 1, MT4
Summary of the method: (§1)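 MT-4 lymphoid cells infected with HIV-1 carrying RT K103N, Y181C or Y188L, with a range of drug concentrations present. Viable cells counted by MTT colorimetric assay at day 5 post-infection. […] Highest concentration tested was limited by precipitation in culture medium. Means of at least two experiments.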

[2] = system: Human immunodeficiency virus 1; assay: Antiviral activity against HIV-1 harboring NNTRI-resistant reverse transcriptase Y181C mutant infected in human MT4 cells assessed as inhibition of virus-induced cytopathic effect by MTT method; type: functional, organism-based; details: Human immunodeficiency virus 1, MT4; summary of the method: as §1
[3] = Selectivity index, ratio of CC50 for human MT4 cells to EC50 for wild type HIV-1 NL4-3 infected in human MT4 cells; type: toxicity, cell-based; details: read-out: Ratio CC50/EC50
Summary of the method: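 Ratio of CC50 to EC50, both from MTT readings in MT-4 cells at day 5. CC50 was taken in mock-infected cells and EC50 in cells infected with wild-type NL4-3. Values are means of at least two experiments.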

[4] = system: Human immunodeficiency virus 1; assay: Fold resistance, ratio of EC50 for HIV-1 harboring NNTRI-resistant reverse transcriptase K103N mutant infected in human MT4 cells to EC50 for wild type HIV-1 NL4-3 infected in human MT4 cells; type: functional
[5] = Cytotoxicity against human MT4 cells assessed as induction of cell death by MTT method; type: cell-based
Summary of the method: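 Mock-infected MT-4 cells exposed to a range of drug concentrations. Viability read by MTT colorimetry at day 5. […] Top concentration was limited where compound precipitated in the culture medium. Means of at least two experiments.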

[6] = system: Human immunodeficiency virus 1; assay: Fold resistance, ratio of EC50 for HIV-1 harboring NNTRI-resistant reverse transcriptase Y181C mutant infected in human MT4 cells to EC50 for wild type HIV-1 NL4-3 infected in human MT4 cells; type: functional
Summary of the method: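 MT-4 cells infected with HIV-1 mutant (K103N or Y181C) or wild-type NL4-3, with drug present. […] Fold resistance is the mutant EC50 divided by the wild-type NL4-3 EC50. EC50 values are means of at least two experiments.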

[7] = system: Human immunodeficiency virus 1; assay: Antiviral activity against HIV-1 harboring NNTRI-resistant reverse transcriptase K103N mutant infected in human MT4 cells assessed as inhibition of virus-induced cytopathic effect by MTT method; type: functional, organism-based; details: Human immunodeficiency virus 1, MT4
[8] = system: Human immunodeficiency virus 1; assay: Antiviral activity against wild type HIV-1 NL4-3 infected in human MT4 cells assessed as inhibition of virus-induced cytopathic effect by MTT method; type: functional, organism-based; details: Human immunodeficiency virus 1, NL4-3, MT4
Summary of the method: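 MT-4 lymphoid cells infected with wild-type HIV-1 NL4-3 while exposed to a range of drug concentrations. Viable cells counted by tetrazolium (MTT) colorimetry at day 5 post-infection. Means of at least two experiments.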

[9] = target: Human immunodeficiency virus type 1 reverse transcriptase (Human immunodeficiency virus 1) (UniProt Q72547)
[10] = system: Human immunodeficiency virus type 1 reverse transcriptase (Human immunodeficiency virus 1), Q72547 [L100I]
[11] = system: Human immunodeficiency virus type 1 reverse transcriptase (Human immunodeficiency virus 1), Q72547 [K103N]

SMILES | EC50 [1] [nM] | EC50 [2] [nM] | selectivity ratio [3] | Ratio EC50 [4] | CC50 [5] [nM] | Ratio EC50 [6] | EC50 [7] [nM] | EC50 [8] [nM] | pID50 [9] | ID50 [9] [nM] | ID50 [10] [nM] | ID50 [11] [nM]
CC(C)Sc1nc(Cc2c(F)cccc2Cl)cc(=O)[nH]1 | > 80000 | 17800 | > 210 | 103 | > 80000 | 47 | 39200 | 380 |  |  |  | 
CCCSc1nc(Cc2c(F)cccc2Cl)c(C)c(=O)[nH]1 | > 76000 | 2300 | > 884 | 107 | > 76000 | 27 | 9200 | 86 |  |  |  | 
CCC(C)Sc1nc(Cc2c(F)cccc2Cl)c(C)c(=O)[nH]1 (configuration not stated) | > 73000 | 5200 | > 1550 | 115 | > 73000 | 111 | 5400 | 47 |  |  |  | 
CCCCSc1nc(Cc2c(F)cccc2Cl)c(C)c(=O)[nH]1 | > 73000 | 2300 | > 664 | 182 | > 73000 | 21 | 20000 | 110 |  |  |  | 
Cc1c(Cc2c(F)cccc2Cl)nc(SC2CCCC2)[nH]c1=O | > 71000 | > 71000 | > 394 |  | > 71000 |  | > 71000 | 180 |  |  |  | 
Cc1c([C@H](C)c2c(F)cccc2Cl)nc(SC(C)C)[nH]c1=O | 350 | 150 |  |  | > 23500 |  | 10 | 0.03 |  |  |  | 
Cc1c([C@@H](C)c2c(F)cccc2Cl)nc(SC(C)C)[nH]c1=O | > 36900 | > 36900 |  |  | > 36900 |  | > 36900 | 220 |  |  |  | 
Cc1c([C@@H](C)c2c(F)cccc2F)nc(SC2CCCC2)[nH]c1=O |  |  |  |  |  |  |  |  | 6 |  |  | 
Cc1c([C@H](C)c2c(F)cccc2F)nc(SC2CCCC2)[nH]c1=O |  |  |  |  |  |  |  |  | 8.1 |  |  | 
Cc1c(C(C)c2c(F)cccc2Cl)nc(SC(C)C)[nH]c1=O (racemic) | 3400 | 250 |  |  | > 15000 |  | 140 | 0.04 |  |  |  | 
CCC(C)Sc1nc(C(C)c2c(F)cccc2Cl)c(C)c(=O)[nH]1 (racemic) | > 1500 | 390 |  |  | > 1500 |  | 320 | 0.3 |  |  |  | 
CCc1c(C(C)c2c(F)cccc2Cl)nc(SC(C)C)[nH]c1=O (racemic) | > 3000 | > 3000 | > 3 |  | > 3000 |  | > 3000 | 960 |  | 48 | 1100 | 2600
CCCSc1nc(C(C)c2c(F)cccc2Cl)c(CC)c(=O)[nH]1 (racemic) | > 3000 | > 3000 | > 107 |  | > 3000 |  | > 3000 | 28 |  | 10 | 230 | 2600
CCc1c(C(C)c2c(F)cccc2Cl)nc(SC(C)CC)[nH]c1=O (racemic) | > 3000 | > 3000 | > 11 |  | > 3000 |  | > 3000 | 270 |  | 8 | 400 | 2400
CCCCSc1nc(C(C)c2c(F)cccc2Cl)c(CC)c(=O)[nH]1 (racemic) | > 3000 | > 3000 | > 47 |  | > 3000 |  | > 3000 | 64 |  | 22 | 330 | 2300
CCc1c(C(C)c2c(F)cccc2Cl)nc(SC2CCCC2)[nH]c1=O (racemic) | > 3000 | > 3000 |  |  | > 3000 |  | > 3000 | > 3000 |  | 24 | 530 | 1800
CCC(c1nc(SC(C)C)[nH]c(=O)c1C)c1c(F)cccc1Cl (racemic) | > 3000 | > 3000 | > 36 |  | > 3000 |  | > 3000 | 84 |  | 6 | 120 | 420
CCC(C)Sc1nc(C(CC)c2c(F)cccc2Cl)c(C)c(=O)[nH]1 (racemic) | > 3000 | > 3000 | > 56 |  | > 3000 |  | > 3000 | 54 |  | 2 | 120 | 450
CCCCSc1nc(C(CC)c2c(F)cccc2Cl)c(C)c(=O)[nH]1 (racemic) | > 3000 | > 3000 | > 27 |  | > 3000 |  | > 3000 | 110 |  | 3 | 260 | 1000
CCC(c1nc(SC2CCCC2)[nH]c(=O)c1C)c1c(F)cccc1Cl (racemic) | > 3000 | > 3000 | > 5 |  | > 3000 |  | > 3000 | 580 |  | 4 | 68 | 340
CCCSc1nc(C(C)c2c(F)cccc2F)c(C)c(=O)[nH]1 (racemic) | > 3000 | > 3000 | > 107 |  | > 3000 |  | > 3000 | 28 |  | 1 | 230 | 380
CCc1c(C(C)c2c(F)cccc2F)nc(SC(C)C)[nH]c1=O (racemic) | > 3000 | > 3000 | > 34 |  | > 3000 |  | > 3000 | 89 |  | 12 | 27200 | 830
CCCSc1nc(C(C)c2c(F)cccc2F)c(CC)c(=O)[nH]1 (racemic) | > 3000 | > 3000 | > 12 |  | > 3000 |  | > 3000 | 240 |  | 3 | 270 | 430
CCc1c(C(C)c2c(F)cccc2F)nc(SC(C)CC)[nH]c1=O (racemic) | > 3000 | > 3000 | > 21 |  | > 3000 |  | > 3000 | 140 |  | 11 | 110 | 450
CCCCSc1nc(C(CC)c2c(F)cccc2F)c(C)c(=O)[nH]1 (racemic) | > 3000 | > 3000 | > 130 |  | > 3000 |  | > 3000 | 23 |  | 3 | 230 | 280
CCCCSc1nc(O)c(C)c(C(C)c2c(F)cccc2F)n1 (racemic) | > 3000 | > 3000 | > 60 |  | > 3000 |  | > 3000 | 50 |  | 3 | 230 | 450
Cc1c(C(C)c2c(F)cccc2F)nc(SC(C)C)[nH]c1=O (racemic) |  |  | > 3000 |  | > 3000 |  |  |  |  |  |  | 
O=C1Nc2ccc(Cl)cc2[C@@](C#CC2CC2)(C(F)(F)F)O1 [EFAVIRENZ] | 1970 | 13 |  |  | > 3000 |  |  |  |  |  |  | 
Cc1ccnc2c1NC(=O)c1cccnc1N2C1CC1 [NEVIRAPINE] | > 7000 | > 7000 |  |  | > 7000 |  |  |  |  |  |  | 
